Experimental data taken from ChEMBL document CHEMBL4725276, “Strategies towards potent trypanocidal drugs: Application of Rh-catalyzed [2 + 2 + 2] cycloadditions, sulfonyl phthalide annulation and nitroalkene reactions for the synthesis of substituted quinones and their evaluation against Trypanosoma cruzi” (Bioorg Med Chem, 2020).

What was measured:
Trypanosoma cruzi [1] = test: Trypanocidal activity against Trypanosoma cruzi Y strain bloodstream trypomastigotes isolated from infected Albino Swiss mouse assessed as lysis of parasite in presence of 5 % mouse blood incubated for 24 hrs by Neubauer chamber method; assay type: functional, organism-based
How it was run: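 Y-strain bloodstream trypomastigotes were isolated from infected mice at peak parasitemia by differential centrifugation and suspended at 10x10⁶ parasites/mL in DMES. They were mixed 1:1 with compound prepared at 2x final (DMSO final ≤0.1%) and incubated 24 h at 4 °C with 5% mouse blood, with benznidazole as control.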

[2] = Cytotoxicity against albino Swiss mouse Peritoneal macrophages in presence of 5 % mouse blood incubated for 24 hrs by PrestoBlue dye based fluorescence assay; assay type: cell-based, Peritoneal macrophage; details: read-out: LD50
How it was run: (§1)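 Primary peritoneal macrophages from Albino Swiss mice, 2.5 x 10⁴ cells/well in RPMI-1640 (pH 7.2, 10% foetal bovine serum, 2 mM glutamine), preincubated 24 h at 37 °C. Treated in fresh supplemented medium for 24 h at 37 °C. PrestoBlue added, 2 h incubation, read at 560 and 590 nm. LC₅₀/24 h is the concentration damaging 50% of cells, from reduction relative to untreated cells.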

[3] = Selectivity index, ratio of LD50 for cytotoxicity against albino Swiss mouse peritoneal macrophages to IC50 for Trypanocidal activity against Trypanosoma cruzi Y strain bloodstream trypomastigotes isolated from infected albino Swiss mouse in presence of 5 % mouse blood; assay type: toxicity; details: read-out: Selectivity Index
How it was run: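 Combines the macrophage LD₅₀/24 h with the trypanocidal IC₅₀/24 h, parasite assay run in 5% mouse blood at 4 °C. Y strain bloodstream trypomastigotes from infected Albino Swiss mice (peak parasitemia, differential centrifugation) were suspended at 10x10⁶/mL in DMES. They were mixed 1:1 with compound at twice the final concentration (DMSO ≤0.1% final) for 24 h. Neubauer chamber counts; IC₅₀ is 50% lysis; mean ± SD of at least three independent experiments.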

Trypanosoma cruzi [4] = test: Trypanocidal activity against Trypanosoma cruzi Y strain bloodstream trypomastigotes isolated from infected Albino Swiss mouse assessed as lysis of parasite in absence of mouse blood incubated for 24 hrs by Neubauer chamber method; assay type: functional, organism-based
How it was run: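 Bloodstream trypomastigotes (Y strain) were taken from mice at peak parasitemia by differential centrifugation and resuspended at 10x10⁶/mL in DMES. Equal volumes of suspension and compound at twice final concentration (DMSO final ≤0.1%) were incubated 24 h at 37 °C with no blood added, with benznidazole as control.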

[5] = Selectivity index, ratio of LD50 for cytotoxicity against albino Swiss mouse peritoneal macrophages to IC50 for Trypanocidal activity against Trypanosoma cruzi Y strain bloodstream trypomastigotes isolated from infected albino Swiss mouse in absence of mouse blood; assay type: toxicity; details: read-out: Selectivity Index
How it was run: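 Combines the macrophage LD₅₀/24 h with the trypanocidal IC₅₀/24 h, parasite assay run without blood at 37 °C. Y strain bloodstream trypomastigotes were taken from infected Albino Swiss mice at peak parasitemia by differential centrifugation, at 10x10⁶/mL in DMES. They were mixed 1:1 with compound at twice the final concentration (DMSO ≤0.1% final) for 24 h. Neubauer counts; IC₅₀ is 50% lysis.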

[6] = Cytotoxicity against albino Swiss mouse Peritoneal macrophages in absence of mouse blood incubated for 24 hrs in absence of mouse blood by PrestoBlue dye based fluorescence assay; assay type: cell-based, Peritoneal macrophage; details: read-out: LD50; how it was run: as §1
Trypanosoma cruzi [7] = test: Potency index, ratio of benznidazole IC50 to compound IC50 for trypanocidal activity against Trypanosoma cruzi Y strain bloodstream trypomastigotes isolated from infected Albino Swiss mouse assessed as lysis of parasite in presence of 5 % mouse blood incubated for 24 hrs by Neubauer chamber method; assay type: functional

Structure (SMILES): COC1=CC(=O)c2cc3c(c(-c4ccc5c(c4)OCO5)c2C1=O)COC3=O
- IC50 (Trypanosoma cruzi [1]): > 500 µM

Structure (SMILES): O=C1c2ccccc2C(=O)c2c1oc1ccccc21
- IC50 (Trypanosoma cruzi [1]): > 500 µM

Structure (SMILES): COC(=O)C1(C(=O)OC)Cc2cc3c(cc2C1)C(=O)C(c1ccc(C(F)(F)F)cc1)=CC3=O
- IC50 (Trypanosoma cruzi [1]): 362 µM

Structure (SMILES): COC(=O)C1(C(=O)OC)Cc2cc3c(cc2C1)C(=O)C=CC3=O
- CC50 at 24 h [2]: 1.6 µM
- IC50 (Trypanosoma cruzi [1]): 51.5 µM
- selectivity ratio [3]: 0.03

Structure (SMILES): COc1ccc(-n2cc(-c3ccccc3)c3c2C(=O)c2ccccc2C3=O)cc1
- IC50 (Trypanosoma cruzi [1]): > 500 µM

Structure (SMILES): COc1ccc(-c2coc3c2C(=O)c2ccccc2C3=O)cc1
- IC50 (Trypanosoma cruzi [1]): > 500 µM

Structure (SMILES): COC(=O)C1(C(=O)OC)Cc2c(C)c3c(c(C)c2C1)C(=O)C=CC3=O
- IC50 (Trypanosoma cruzi [1]): > 500 µM

Structure (SMILES): CCOc1cccc2c3c(oc12)C(=O)c1ccccc1C3=O
- IC50 (Trypanosoma cruzi [1]): > 500 µM

Structure (SMILES): COc1ccc(-n2cc(-c3ccco3)c3c2C(=O)c2ccccc2C3=O)cc1
- IC50 (Trypanosoma cruzi [1]): > 500 µM

Structure (SMILES): COc1ccc(-c2cn(-c3ccc(OC)cc3)c3c2C(=O)c2ccccc2C3=O)cc1
- IC50 (Trypanosoma cruzi [1]): > 500 µM

Structure (SMILES): O=C1c2ccccc2C(=O)c2c(-c3ccc(F)cc3)coc21
- IC50 (Trypanosoma cruzi [1]): > 500 µM

Structure (SMILES): COC(=O)C1(C(=O)OC)Cc2cc3c(cc2C1)C(=O)C(Br)=CC3=O
- IC50 (Trypanosoma cruzi [1]): 150 µM

Structure (SMILES): CSc1ccc(-c2coc3c2C(=O)c2ccccc2C3=O)cc1
- IC50 (Trypanosoma cruzi [1]): > 500 µM

Structure (SMILES): COc1ccc(-n2cc(-c3ccc(Cl)cc3)c3c2C(=O)c2ccccc2C3=O)cc1
- IC50 (Trypanosoma cruzi [1]): > 500 µM

Structure (SMILES): COC(=O)C1(C(=O)OC)Cc2cc3c(cc2C1)C(=O)C(Cl)=CC3=O
- CC50 at 24 h [2]: 5 µM
- IC50 (Trypanosoma cruzi [1]): 56.6 µM
- selectivity ratio [3]: 0.09

Structure (SMILES): Cc1cc2oc3c(c2cc1C)C(=O)c1ccccc1C3=O
- IC50 (Trypanosoma cruzi [1]): > 500 µM

Structure (SMILES): COC(=O)C1(C(=O)OC)Cc2cc3c(cc2C1)C(=O)c1ccccc1C3=O
- IC50 (Trypanosoma cruzi [1]): > 500 µM

Structure (SMILES): O=C1C=CC(=O)c2c1cc1oc3ccccc3c1c2-c1ccccc1
- IC50 (Trypanosoma cruzi [1]): 247 µM

Structure (SMILES): O=C1c2ccccc2C(=O)c2c(-c3ccccc3[N+](=O)[O-])coc21
- IC50 (Trypanosoma cruzi [1]): > 500 µM

Structure (SMILES): O=C1C=CC(=O)c2cc3c(cc21)COC3
- IC50 (Trypanosoma cruzi [1]): 193 µM

Structure (SMILES): O=C1c2ccccc2C(=O)c2c(-c3ccc(Br)cc3)coc21
- IC50 (Trypanosoma cruzi [1]): > 500 µM

Structure (SMILES): COC(=O)C1(C(=O)OC)Cc2c(c(-c3ccccc3)c3c(c2-c2ccccc2)C(=O)C=CC3=O)C1
- IC50 (Trypanosoma cruzi [4]): 0.44 µM
- CC50 at 24 h [2]: 1.6 µM
- IC50 (Trypanosoma cruzi [1]): 2.5 µM
- selectivity ratio [3]: 0.6
- selectivity ratio [5]: 3.7

Structure (SMILES): COc1ccc(-n2cc(-c3ccc(F)cc3)c3c2C(=O)c2ccccc2C3=O)cc1
- IC50 (Trypanosoma cruzi [1]): > 500 µM

Structure (SMILES): COC(=O)C1(C(=O)OC)Cc2cc3c(cc2C1)C(=O)C(c1ccccc1)=CC3=O
- IC50 (Trypanosoma cruzi [1]): 369 µM

Structure (SMILES): COC(=O)C1(C(=O)OC)Cc2c(O)c3c(c(O)c2C1)C(=O)C(OC)=CC3=O
- IC50 (Trypanosoma cruzi [1]): > 500 µM

Structure (SMILES): COC(=O)C1(C(=O)OC)Cc2cc3c(cc2C1)C(=O)C(OC)=CC3=O
- IC50 (Trypanosoma cruzi [1]): > 500 µM

Structure (SMILES): CCCCc1c2c(cc3c1C(=O)C=CC3=O)CC(C(=O)OC)(C(=O)OC)C2
- CC50 at 24 h [2]: 4.2 µM
- IC50 (Trypanosoma cruzi [1]): 64.4 µM
- selectivity ratio [3]: 0.07

Structure (SMILES): Cc1ccc(-c2cn(-c3cccc(Br)c3)c3c2C(=O)c2ccccc2C3=O)cc1
- IC50 (Trypanosoma cruzi [1]): > 500 µM

Structure (SMILES): COC(=O)C1(C(=O)OC)Cc2c(c(-c3ccc(OC)cc3)c3c(c2-c2ccc(OC)cc2)C(=O)C=CC3=O)C1
- IC50 (Trypanosoma cruzi [4]): 0.14 µM
- CC50 at 24 h [2]: 1.9 µM
- IC50 (Trypanosoma cruzi [1]): 2.3 µM
- selectivity ratio [3]: 0.81
- selectivity ratio [5]: 13.9

Structure (SMILES): COC(=O)C1(C(=O)OC)Cc2cc3c(cc2C1)C(=O)C(C)=C(C)C3=O
- IC50 (Trypanosoma cruzi [1]): > 500 µM

Structure (SMILES): O=C1c2ccccc2C(=O)c2c(-c3cccs3)coc21
- IC50 (Trypanosoma cruzi [1]): > 500 µM

Structure (SMILES): COC(=O)C1(C(=O)OC)Cc2cc3c(c(C(=O)O)c2C1)C(=O)C=CC3=O
- IC50 (Trypanosoma cruzi [1]): > 500 µM

Structure (SMILES): COc1ccc2oc3c(c2c1)C(=O)c1ccccc1C3=O
- IC50 (Trypanosoma cruzi [1]): > 500 µM

Structure (SMILES): COC(=O)C1(C(=O)OC)Cc2cc3c(cc2C1)C(=O)C(c1ccccc1Br)=CC3=O
- CC50 at 24 h [2]: 3.8 µM
- IC50 (Trypanosoma cruzi [1]): 51.5 µM
- selectivity ratio [3]: 0.07

Structure (SMILES): CC(=O)CCC1=C(c2ccco2)C(=O)c2ccccc2C1=O
- IC50 (Trypanosoma cruzi [1]): > 500 µM

Structure (SMILES): COC(=O)C1(C(=O)OC)Cc2cc3c(cc2C1)C(=O)C(I)=CC3=O
- CC50 at 24 h [2]: 1.6 µM
- IC50 (Trypanosoma cruzi [1]): 51.3 µM
- selectivity ratio [3]: 0.03

Structure (SMILES): CCCCc1c2c(c(CCCC)c3c1C(=O)C=CC3=O)CN(S(=O)(=O)c1ccc(C)cc1)C2
- IC50 (Trypanosoma cruzi [1]): > 500 µM

Structure (SMILES): COC(=O)C1(C(=O)OC)Cc2cc3c(cc2C1)C(=O)C(c1ccccc1OC)=CC3=O
- IC50 (Trypanosoma cruzi [1]): 102 µM

Structure (SMILES): COC(=O)C1(C(=O)OC)Cc2cc3c(cc2C1)C(=O)C(N(C)c1ccccc1)=CC3=O
- IC50 (Trypanosoma cruzi [1]): > 500 µM

Structure (SMILES): Cc1ccc(S(=O)(=O)N2Cc3cc4c(cc3C2)C(=O)C=CC4=O)cc1
- IC50 (Trypanosoma cruzi [1]): > 500 µM

Structure (SMILES): COc1ccc(-c2cn(-c3ccc(F)cc3)c3c2C(=O)c2ccccc2C3=O)cc1
- IC50 (Trypanosoma cruzi [1]): > 500 µM

Structure (SMILES): CC(=O)CCC1=C(c2ccc(F)cc2)C(=O)c2ccccc2C1=O
- CC50 at 24 h [2]: 65.4 µM
- IC50 (Trypanosoma cruzi [1]): 114 µM

Structure (SMILES): COC(=O)C1(C(=O)OC)Cc2c(c(-c3ccc(F)cc3)c3c(c2-c2ccc(F)cc2)C(=O)C=CC3=O)C1
- IC50 (Trypanosoma cruzi [4]): 0.32 µM
- CC50 at 24 h [2]: 3 µM
- IC50 (Trypanosoma cruzi [1]): 3.3 µM
- selectivity ratio [3]: 0.89
- selectivity ratio [5]: 9.3

Structure (SMILES): COc1ccc(C2=C(CCC(C)=O)C(=O)c3ccccc3C2=O)cc1
- CC50 at 24 h [2]: 79 µM
- IC50 (Trypanosoma cruzi [1]): 109 µM
- selectivity ratio [3]: 1.38

Structure (SMILES): O=C(Cn1ccnc1[N+](=O)[O-])NCc1ccccc1 [BENZNIDAZOLE]
- IC50 (Trypanosoma cruzi [4]): 8.8 µM
- CC50 at 24 h [6]: > 1000 µM

Structure (SMILES): COC(=O)C1(C(=O)OC)Cc2cc3c(c(O)c2C1)C(=O)C=C(OC)C3=O
- IC50 (Trypanosoma cruzi [1]): > 500 µM

Structure (SMILES): COc1ccc(-c2cn(-c3ccccc3)c3c2C(=O)c2ccccc2C3=O)cc1
- IC50 (Trypanosoma cruzi [1]): > 500 µM

Structure (SMILES): CCCCn1cc(-c2ccc(Cl)cc2)c2c1C(=O)c1ccccc1C2=O
- IC50 (Trypanosoma cruzi [1]): > 500 µM

Structure (SMILES): Cc1ccc(-c2cn(-c3ccc(C)cc3)c3c2C(=O)c2ccccc2C3=O)cc1
- IC50 (Trypanosoma cruzi [1]): > 500 µM

Structure (SMILES): Cc1ccc(S(=O)(=O)n2c3ccccc3c3c(-c4ccccc4)c4c(cc32)C(=O)C=CC4=O)cc1
- IC50 (Trypanosoma cruzi [1]): 122 µM

Structure (SMILES): O=C1C=CC(=O)c2cc3c(cc21)CCC3
- CC50 at 24 h [2]: 1.7 µM
- IC50 (Trypanosoma cruzi [1]): 49.2 µM
- selectivity ratio [3]: 0.03
- Ratio IC50 (Trypanosoma cruzi [7]): 2

Structure (SMILES): Cc1ccc2oc3c(c2c1)C(=O)c1ccccc1C3=O
- IC50 (Trypanosoma cruzi [1]): > 500 µM

Structure (SMILES): COC(=O)C1(C(=O)OC)Cc2cc3c(c(CO[Si](C)(C)C(C)(C)C)c2C1)C(=O)C=CC3=O
- IC50 (Trypanosoma cruzi [1]): > 500 µM

Structure (SMILES): Cc1ccc(-c2cn(-c3ccc(Br)cc3)c3c2C(=O)c2ccccc2C3=O)cc1
- IC50 (Trypanosoma cruzi [1]): > 500 µM

Structure (SMILES): COc1ccc(-n2cc(-c3ccc(C)cc3)c3c2C(=O)c2ccccc2C3=O)cc1
- IC50 (Trypanosoma cruzi [1]): > 500 µM

Structure (SMILES): COc1ccc(-c2cn(-c3ccc(Cl)cc3)c3c2C(=O)c2ccccc2C3=O)cc1
- IC50 (Trypanosoma cruzi [1]): > 500 µM
